In article PMC11904481 (ESMO Open, 2025):

System: patients with locally advanced unresectable or metastatic, relapsed and/or refractory nonhematological malignancies
Assay: Phase I safety: adverse events
Type: in vivo, human
Summary of the method: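 Adverse events were graded by NCI CTCAE v4.03 across three i.v. schedules of the test compound (0.45-11.3 mg/kg; weekly per 28-day cycle, or days 1, 4, 8 ±11, 15 per 21-day cycle). Special-interest events covered retinal dysfunction symptoms and documented retinal disorders. Clustered signs were grouped as 'infusion reaction'. QTc was calculated with the Fridericia correction.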

[1] = schedule 3 cohort 5, 11.3 mg/kg
[2] = schedule 3 cohort 6, 11.3 mg/kg
[3] = schedules 1/2 cohort 1, 0.45 mg/kg

## O=C1Nc2cc3[nH]nc(-c4ccncc4)c3cc2CN1Cc1ccccc1 [KO-947]
Schedule 3 cohort 4, 7.2 mg/kg
  AESI: Photopsia: 1 (33) n (%)
  AESI: Retinal detachment: 1 (33) n (%)
  AESI: Subretinal fluid: 0 n (%)
  AESI: Total number of AEs: 14 n
  AESI: Vitreous floaters: 0 n (%)
  Patients with ≥1 treatment-related TEAE: 3 (100) n (%)
  Total number of treatment-related TEAEs: 38 n
  Treatment-related TEAE: Blurred vision: 1 (33) n (%)
  Treatment-related TEAE: Dermatitis acneiform: 1 (33) n (%)
  Treatment-related TEAE: Diarrhea: 2 (67) n (%)
  Treatment-related TEAE: Dyspepsia: 1 (33) n (%)
  Treatment-related TEAE: Infusion-related reaction: 1 (33) n (%)
  Treatment-related TEAE: Macular edema: 1 (33) n (%)
  Treatment-related TEAE: Photopsia: 1 (33) n (%)
  Treatment-related TEAE: QTc prolongation: 0 n (%)
  Treatment-related TEAE: Retinal detachment: 1 (33) n (%)
  Treatment-related TEAE: Subretinal fluid: 0 n (%)
  Treatment-related TEAE: Vitreous floaters: 0 n (%)
[1]
  AESI: Blurred vision: 4 (67) n (%)
  AESI: Detachment of retinal pigment epithelium: 1 (17) n (%)
  AESI: Eye disorders: 6 (100) n (%)
  AESI: Macular edema: 2 (33) n (%)
  AESI: Patients with ≥1 AE: 6 (100) n (%)
  AESI: Photopsia: 1 (17) n (%)
  AESI: Retinal detachment: 1 (17) n (%)
  AESI: Subretinal fluid: 1 (17) n (%)
  AESI: Total number of AEs: 16 n
  AESI: Vitreous floaters: 1 (17) n (%)
  Patients with ≥1 treatment-related TEAE: 6 (100) n (%)
  Total number of treatment-related TEAEs: 50 n
  Treatment-related TEAE: Blurred vision: 4 (67) n (%)
  Treatment-related TEAE: Dermatitis acneiform: 4 (67) n (%)
  Treatment-related TEAE: Diarrhea: 2 (33) n (%)
  Treatment-related TEAE: Dyspepsia: 1 (17) n (%)
  Treatment-related TEAE: Infusion-related reaction: 2 (33) n (%)
  Treatment-related TEAE: Macular edema: 2 (33) n (%)
  Treatment-related TEAE: Photopsia: 1 (17) n (%)
  Treatment-related TEAE: QTc prolongation: 1 (17) n (%)
  Treatment-related TEAE: Retinal detachment: 1 (17) n (%)
  Treatment-related TEAE: Subretinal fluid: 1 (17) n (%)
  Treatment-related TEAE: Vitreous floaters: 1 (17) n (%)
[2]
  AESI: Blurred vision: 1 (33) n (%)
  AESI: Detachment of retinal pigment epithelium: 1 (33) n (%)
  AESI: Eye disorders: 2 (67) n (%)
  AESI: Macular edema: 0 n (%)
  AESI: Patients with ≥1 AE: 2 (67) n (%)
  AESI: Photopsia: 1 (33) n (%)
  AESI: Retinal detachment: 0 n (%)
  AESI: Subretinal fluid: 1 (33) n (%)
  AESI: Total number of AEs: 3 n
  AESI: Vitreous floaters: 0 n (%)
  Patients with ≥1 treatment-related TEAE: 3 (100) n (%)
  Total number of treatment-related TEAEs: 9 n
  Treatment-related TEAE: Blurred vision: 1 (33) n (%)
  Treatment-related TEAE: Dermatitis acneiform: 1 (33) n (%)
  Treatment-related TEAE: Diarrhea: 0 n (%)
  Treatment-related TEAE: Dyspepsia: 0 n (%)
  Treatment-related TEAE: Infusion-related reaction: 1 (33) n (%)
  Treatment-related TEAE: Macular edema: 0 n (%)
  Treatment-related TEAE: Photopsia: 1 (33) n (%)
  Treatment-related TEAE: QTc prolongation: 2 (67) n (%)
  Treatment-related TEAE: Retinal detachment: 0 n (%)
  Treatment-related TEAE: Subretinal fluid: 1 (33) n (%)
  Treatment-related TEAE: Vitreous floaters: 0 n (%)
Schedule 3 total N = 27
  AESI: Blurred vision: 9 (33) n (%)
  AESI: Eye disorders: 22 (82) n (%)
  AESI: Macular edema: 4 (15) n (%)
  AESI: Patients with ≥1 AE: 22 (82) n (%)
  AESI: Photopsia: 4 (15) n (%)
  AESI: Retinal detachment: 4 (15) n (%)
  AESI: Subretinal fluid: 6 (22) n (%)
  AESI: Total number of AEs: 50 n
  AESI: Vitreous floaters: 3 (11) n (%)
  Patients with ≥1 treatment-related TEAE: 25 (93) n (%)
  Total number of treatment-related TEAEs: 136 n
  Treatment-related TEAE: Blurred vision: 9 (33) n (%)
  Treatment-related TEAE: Dermatitis acneiform: 6 (22) n (%)
  Treatment-related TEAE: Diarrhea: 6 (22) n (%)
  Treatment-related TEAE: Dyspepsia: 3 (11) n (%)
  Treatment-related TEAE: Infusion-related reaction: 6 (22) n (%)
  Treatment-related TEAE: Macular edema: 4 (15) n (%)
  Treatment-related TEAE: Photopsia: 4 (15) n (%)
  Treatment-related TEAE: QTc prolongation: 3 (11) n (%)
  Treatment-related TEAE: Retinal detachment: 4 (15) n (%)
  Treatment-related TEAE: Subretinal fluid: 6 (22) n (%)
  Treatment-related TEAE: Vitreous floaters: 3 (11) n (%)
[3]
  AESI: Blurred vision: 0 n (%)
  AESI: Eye disorders: 0 n (%)
  AESI: Macular edema: 0 n (%)
  AESI: Retinal edema: 0 n (%)
  AESI: Subretinal fluid: 0 n (%)
  AESI: Vitreous floaters: 0 n (%)
  Patients with ≥1 AESI: 0 n (%)
  Patients with ≥1 treatment-related TEAE: 1 (100) n (%)
